Assay [1] addresses T1, Prostaglandin E synthase (Homo sapiens) (UniProt O14684).
T1 sequence (whole entry): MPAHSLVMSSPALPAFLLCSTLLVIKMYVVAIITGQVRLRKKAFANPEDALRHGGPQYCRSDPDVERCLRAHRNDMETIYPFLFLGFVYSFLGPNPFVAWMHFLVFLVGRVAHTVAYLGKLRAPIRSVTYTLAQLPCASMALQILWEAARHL
Description: Inhibition of mPGES-1 in microsomes isolated from IL-1beta-stimulated human A549 cells at 10 uM using PGH2 as substrate preincubated for 15 mins followed by substrate addition measured after 1 min by RP-HPLC method relative to control. It counts as cell-free. A digest of the protocol: (§1)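 mPGES-1 source: microsomes of A549 cells stimulated 48 h with IL-1β (1 ng/ml), sonicated, spun 10,000×g 10 min then 174,000×g 1 h at 4 °C. Diluted in 0.1 M potassium phosphate pH 7.4 with 2.5 mM glutathione. Compound or DMSO vehicle added 15 min at 4 °C, then 20 µM PGH2 for 1 min at 4 °C. Stopped with FeCl2/citric acid plus 11β-PGE2. PGE2 measured by solid-phase extraction and RP-HPLC.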

A further assay addresses T2, Prostaglandin E synthase (Homo sapiens, UniProt O14684).
T2 sequence (O14684 whole entry): T1 sequence (whole entry)
The experiment in a line: Inhibition of mPGES-1 in microsomes isolated from IL-1beta-stimulated human A549 cells using PGH2 as substrate preincubated for 15 mins followed by substrate addition measured after 1 min by RP-HPLC method. It counts as cell-free. The essentials: as §1

The term inhibition denotes how much of the control response was suppressed. The term IC50 denotes the midpoint of a concentration-inhibition curve.

Molecules are shown by their SMILES.

In assay [1], `O=C(Oc1ccc2c(c1)-c1nc3nonc3nc1C2=O)c1ccccc1` gave an inhibition of 70%. The same molecule registered an IC50 against Prostaglandin E synthase of 2.4 µM.

Regarding `O=C1c2nc3nonc3nc2-c2cccc(O)c21`, in assay [1], the inhibition worked out at 5%.

In turn, `O=C(Oc1cccc2c1C(=O)c1nc3nonc3nc1-2)c1ccccc1` gave an inhibition in assay [1] of 70%. On Prostaglandin E synthase, this molecule came in with an IC50 of 4.6 µM.

As for `O=C1c2ccccc2-c2nc3nonc3nc21`, the inhibition in assay [1] is 30%.

In the case of `CC(=O)O/N=C1\C=Cc2c(no[n+]2[O-])C1=O`, the inhibition in assay [1] was determined as 20%.

With `O=C(Oc1ccc2c(c1)C(=O)c1nc3nonc3nc1-2)c1ccccc1`, the inhibition in assay [1] came to 85%. Besides, the 50% inhibitory concentration (IC50) against Prostaglandin E synthase came out at 2.4 µM.

For `O=C1c2cc(O)ccc2-c2nc3nonc3nc21`, in assay [1], the inhibition was determined as 15%.

The molecule `O=C1c2ccc(O)cc2-c2nc3nonc3nc21` showed an inhibition in assay [1] of 30%.
